From ChEMBL document CHEMBL5712899, “WDR5 supports colon cancer cells by promoting methylation of H3K4 and suppressing DNA damage” (2018)
Active and inactive are the calls of the source. The rule behind the calls is not given here.

Key:
LoVo [1] = assay: Inhibition of colony formation in human LoVo cells assessed as decrease in colony size at 10 uM incubated for 10 to 14 days; type: functional, cell-based; details: time 10-14 day
Summary of the method: (§1)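 Colony assay in 24-well plates with compound for 10–14 days, diluted from 10 mM DMSO stock to a final 0.1% DMSO (vehicle control). Colony number and average colony size quantified per line. Unpaired two-sided t-test.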

RKO [2] = assay: Cytotoxicity against human RKO cells assessed as decrease in cell viability at 10 uM measured after 72 hrs by Alamar Blue assay; type: functional, cell-based
Summary of the method: (§2)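 Cells grown in DMEM with 10% FBS and treated 72 h with compound diluted 1:1000 from 10 mM DMSO stock (final 0.1% DMSO, vehicle control). alamarBlue added at 100 μL per mL medium for 1–3 h at 37 °C, then fluorescence read. Values background-subtracted against cell-free wells and normalized to control set to 1. Shown ± SD; unpaired two-sided t-test.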

SW-620 [3] = assay: Induction of apoptosis in human SW620 cells assessed as necrotic cells at 10 uM measured after 48 hrs by Annexin V/Propidium iodide staining based flow cytometry (reference value: 0.87%); type: functional
SW-620 [4] = assay: Cell cycle arrest in human SW620 cells assessed as increase in G1-phase cell population at 10 uM measured after 48 hrs by propidium iodide staining based flow cytometry; type: functional
Summary of the method: (§3)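 Fixed overnight at −20 °C in ice-cold 70% ethanol after collecting adherent and nonadherent cells. Rehydrated in PBS for 15 min at 37 °C, then PI-stained for 8–15 h. Read on an LSR II flow cytometer with cell-cycle modelling for phase percentages. Compound added from 10 mM DMSO stock diluted 1:1000 into pre-warmed medium (0.1% DMSO vehicle control). Unpaired two-sided t-test.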

LoVo [5] = assay: Inhibition of colony formation in human LoVo cells assessed as decrease in number of colonies at 10 uM incubated for 10 to 14 days; type: functional, cell-based; details: time 10-14 day; summary of the method: as §1
[6] = Inhibition of RBBP5 interaction with flag-tagged human WDR5 expressed in HEK293T cells assessed as endogenous RBBP5 level at 10 uM measured after 5 hrs by co-immunoprecipitation assay relative to control; parameters: scale not given: the % may be the effect or the level left; details: condition malignant colon neoplasm
HCT-116 [7] = assay: Induction of apoptosis in human HCT-116 cells assessed as late apoptotic cells at 10 uM measured after 48 hrs by Annexin V/Propidium iodide staining based flow cytometry (reference value: 17.2%); type: functional
SW-620 [8] = assay: Cytotoxicity against human SW620 cells assessed as reduction in cell viability at 10 uM for 72 hrs by Alamar Blue assay relative to control; type: functional; summary of the method: as §2
HCT-116 [9] = assay: Induction of apoptosis in human HCT-116 cells assessed as viable cells at 10 uM measured after 48 hrs by Annexin V/Propidium iodide staining based flow cytometry (reference value: 62.7%); type: functional; details: read-out: Activity
SW-620 [10] = assay: Induction of apoptosis in human SW620 cells assessed as early apoptotic cells at 10 uM measured after 48 hrs by Annexin V/Propidium iodide staining based flow cytometry (reference value: 4.03%); type: functional
T84 [11] = assay: Cytotoxicity against human T84 cells assessed as reduction in cell viability at 10 uM for 72 hrs by Alamar Blue assay relative to control; type: functional; summary of the method: as §2
SW-620 [12] = assay: Inhibition of colony formation in human SW620 cells assessed as decrease in colony size at 10 uM incubated for 10 to 14 days; type: functional, cell-based; details: time 10-14 day; summary of the method: as §1
T84 [13] = assay: Inhibition of colony formation in human T84 cells assessed as decrease in colony size at 10 uM incubated for 10 to 14 days; type: functional, cell-based; details: time 10-14 day; summary of the method: as §1
HCT-116 [14] = assay: Induction of apoptosis in human HCT-116 cells assessed as necrotic cells at 10 uM measured after 48 hrs by Annexin V/Propidium iodide staining based flow cytometry (reference value: 0.67%); type: functional
RKO [15] = assay: Induction of apoptosis in human RKO cells assessed as viable cells at 10 uM measured after 48 hrs by Annexin V/Propidium iodide staining based flow cytometry (Rvb =76.1%); type: functional; details: read-out: Activity
HCT-116 [16] = assay: Cytotoxicity against human HCT-116 cells assessed as decrease in cell viability at 10 uM for 72 hrs by Alamar Blue assay; type: functional, cell-based; summary of the method: as §2
SW-620 [17] = assay: Induction of apoptosis in human SW620 cells assessed as late apoptotic cells at 10 uM measured after 48 hrs by Annexin V/Propidium iodide staining based flow cytometry (reference value: 10.3%); type: functional
SW-620 [18] = assay: Induction of apoptosis in human SW620 cells assessed as viable cells at 10 uM measured after 48 hrs by Annexin V/Propidium iodide staining based flow cytometry (Rvb =84.8%); type: functional; details: read-out: Activity
RKO [19] = assay: Induction of apoptosis in human RKO cells assessed as early apoptotic cells at 10 uM measured after 48 hrs by Annexin V/Propidium iodide staining based flow cytometry (reference value: 16.7%); type: functional
SW-620 [20] = assay: Inhibition of colony formation in human SW620 cells assessed as decrease in number of colonies at 10 uM incubated for 10 to 14 days; type: functional, cell-based; details: time 10-14 day; summary of the method: as §1
RKO [21] = assay: Inhibition of colony formation in human RKO cells assessed as decrease in number of colonies at 10 uM incubated for 10 to 14 days; type: functional, cell-based; details: time 10-14 day; summary of the method: as §1
RKO [22] = assay: Inhibition of colony formation in human RKO cells assessed as decrease in colony size at 10 uM incubated for 10 to 14 days; type: functional, cell-based; details: time 10-14 day; summary of the method: as §1
HCT-116 [23] = assay: Induction of apoptosis in human HCT-116 cells assessed as early apoptotic cells at 10 uM measured after 48 hrs by Annexin V/Propidium iodide staining based flow cytometry (reference value: 19.4%); type: functional
SW480 = assay: Inhibition of colony formation in human SW480 cells assessed as decrease in number of colonies at 10 uM incubated for 10 to 14 days; type: functional, cell-based; details: time 10-14 day; summary of the method: as §1
RKO [24] = assay: Cell cycle arrest in human RKO cells assessed as increase in G1-phase cell population at 10 uM measured after 48 hrs by propidium iodide staining based flow cytometry; type: functional; summary of the method: as §3
T84 [25] = assay: Inhibition of colony formation in human T84 cells assessed as decrease in number of colonies at 10 uM incubated for 10 to 14 days; type: functional, cell-based; details: time 10-14 day; summary of the method: as §1
RKO [26] = assay: Induction of apoptosis in human RKO cells assessed as late apoptotic cells at 10 uM measured after 48 hrs by Annexin V/Propidium iodide staining based flow cytometry (reference value: 6.58%); type: functional
HCT-116 [27] = assay: Inhibition of colony formation in human HCT-116 cells assessed as decrease in colony size at 10 uM incubated for 10 to 14 days; type: functional, cell-based; details: time 10-14 day; summary of the method: as §1
RKO [28] = assay: Induction of apoptosis in human RKO cells assessed as necrotic cells at 10 uM measured after 48 hrs by Annexin V/Propidium iodide staining based flow cytometry (reference value: 0.54%); type: functional

With CN1CCN(c2ccc(-c3cccc(CN4CCOCC4)c3)cc2NC(=O)c2c[nH]c(=O)cc2C(F)(F)F)CC1 the inhibition (LoVo [1]) was “inactive”, the Activity (RKO [2]) was “Active” and the Activity (SW-620 [3]) was 0.43%. The Activity (SW-620 [4]) was “Active”, the inhibition (LoVo [5]) was “inactive” and the Activity [6] was under 20%. The Activity (HCT-116 [7]) was 30.4%, the Activity (SW-620 [8]) was 50% and the viability at 10 µM (HCT-116 [9]) was 46.1%. For the same compound, the Activity (SW-620 [10]) was 8.01%, the Activity (T84 [11]) was 50% and the inhibition (SW-620 [12]) was “Active”. The inhibition (T84 [13]) was “Active”, the Activity (HCT-116 [14]) was 1.36% and the viability at 10 µM (RKO [15]) was 68.5%. For the same compound, the Activity (HCT-116 [16]) was “Active”, the Activity (SW-620 [17]) was 10.3% and the viability at 10 µM (SW-620 [18]) was 81.3%. The Activity (RKO [19]) was 27%, the inhibition (SW-620 [20]) was “Active” and the inhibition (RKO [21]) was “Active”. For the same compound, the inhibition (RKO [22]) was “inactive”, the Activity (HCT-116 [23]) was 22.2% and the inhibition (SW480) was “Active”. The Activity (RKO [24]) was “Active”, the inhibition (T84 [25]) was “Active” and the Activity (RKO [26]) was 4.3%. For the same compound, the inhibition (HCT-116 [27]) was “Active” and the Activity (RKO [28]) was 0.18%.
